Measurements pooled from the literature.
Each line is one published result; the experiments were not run side by side. pIC50: −log10 of the molar value. Values after ≈ are worked out from the molar mass of the structure shown.
Organism: Mycolicibacterium smegmatis
Effect on: microbial growth

`CCCCCc1ccc(-c2c[nH]c(N)n2)cc1` gave an MIC of 200 µM (ATCC700084 MC^2155; 48 h).
`Cc1nc2sc3ccccc3n2c1C(=O)N1CCN(Cc2cn(-c3ccc([N+](=O)[O-])cc3)nn2)CC1` gave a pIC50 of less than 3.89 (72 h).
With `CO[C@H]1/C=C/O[C@@]2(C)Oc3c(C)c(O)c4c(O)c(c(/C=N/N5CCN(C)CC5)c(O)c4c3C2=O)NC(=O)/C(C)=C\C=C\[C@H](C)[C@H](O)[C@@H](C)[C@@H](O)[C@@H](C)[C@H](OC(C)=O)[C@@H]1C` the inhibition zone was 14 mm (disc diffusion; 15 µg/disc).
`CCCCCCCCCc1cn(CCN2CCN(C(=O)c3c(C)nc4sccn34)CC2)nn1` gave a pIC50 of 4.55 (72 h).
The pIC50 of `CC(C)=CCC/C(C)=C/C(=O)O` is reported as less than 3.30 (48 h).
`Cc1ccc(-n2cc(CN3CCN(C(=O)c4c(C)nc5sc6ccccc6n45)CC3)nn2)cc1C` has a pIC50 of 5.24 (72 h).
`O=C(N[C@H](CO)[C@H](O)c1ccc([N+](=O)[O-])cc1)C(Cl)Cl` gave an MIC90 of 125 µg/mL (≈ 387 µM) (ATCC14468).
For `Cc1nc2sccn2c1C(=O)N1CCN(CCn2cc(CSc3nc4ccccc4[nH]3)nn2)CC1`, the pIC50 was 4.79 (72 h).
`CCc1ccc(-c2c[nH]c(N)n2)cc1` gave an MIC of 100 µM (ATCC700084 MC^2155; 48 h).
For `ON=C1C2CC3CC(C2)CC1C3`, the pIC50 was less than 3.30 (48 h).
With `CC(C)=CCC/C(C)=C/COCCNC1C2CC3CC(C2)CC1C3` (stereo not drawn) the pIC50 was roughly 5.05 (48 h).
With `COc1c(N2C[C@@H]3CCCN[C@@H]3C2)c(F)cc2c(=O)c(C(=O)O)cn(C3CC3)c12` the MIC90 was 0.12 µg/mL (≈ 0.299 µM) (ATCC14468).
